From ChEMBL document CHEMBL1799951, “FimH antagonists for the oral treatment of urinary tract infections: from design and synthesis to in vitro and in vivo evaluation” (J Med Chem, 2010)
Activity calls are given as the source filed them. The calls are words filed in the database; no cut-off is given here.

Assays:
[1] = molecular target: Mannose-binding protein C (Homo sapiens) (UniProt P11226); experiment: Binding affinity to MBP at 1 mM
Procedure, shortened: (§1)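 FimH-CRD (10 μg/mL), DC-SIGN-CRD-Fc (2.5 μg/mL) or MBP (10 μg/mL) coated overnight at 4 °C in 20 mM HEPES pH 7.4, 150 mM NaCl, 10 mM CaCl2. Competition against streptavidin-peroxidase TM-PAA polymer as in the FimH ELISA, test compounds at 1 mM. D-mannose at 50 mM as positive control.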

[2] = molecular target: T1, CD209 antigen (Homo sapiens) (UniProt Q9NNX6); experiment: Binding affinity to Fc-IgG-tagged DC-SIGN carbohydrate recognizing domain at 1 mM; procedure, shortened: as §1
T1 sequence (whole entry): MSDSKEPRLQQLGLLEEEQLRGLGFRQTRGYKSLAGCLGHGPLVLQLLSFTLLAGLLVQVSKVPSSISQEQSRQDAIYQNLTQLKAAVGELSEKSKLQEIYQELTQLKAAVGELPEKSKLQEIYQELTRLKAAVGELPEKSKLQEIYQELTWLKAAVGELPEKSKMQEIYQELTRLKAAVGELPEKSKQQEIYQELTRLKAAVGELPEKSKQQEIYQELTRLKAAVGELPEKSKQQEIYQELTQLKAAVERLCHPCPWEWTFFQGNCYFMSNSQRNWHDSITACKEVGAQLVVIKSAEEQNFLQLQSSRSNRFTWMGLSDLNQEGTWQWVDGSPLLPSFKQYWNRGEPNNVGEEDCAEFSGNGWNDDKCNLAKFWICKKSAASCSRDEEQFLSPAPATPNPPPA

[3] = Dissociation constant, pKa of the compound by NMR spectrometric analysis; type: physicochemical
[4] = Lipophilicity, log D at pH 7.4 by miniatured shake flask method; type: physicochemical; details: buffer
Procedure, shortened: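 Octanol-saturated 0.1 M phosphate pH 7.4 containing analyte at 1 μM, overlaid with octanol at two volume ratios, three wells each. Shaken 2 h at 25 °C, then centrifuged; aqueous phase measured by LC-MS. log D computed from depletion. Accepted when the ratio means agree within 0.1.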

[5] = Permeability coefficient, log Pe of the compound by PAMPA method; type: ADME
Procedure, shortened: (§2)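 PAMPA with GIT-0 lipid, donor analyte 50 μM at pH 5.0, 6.2 and 7.4 in quadruplicate, 16 h undisturbed incubation. Donor and acceptor quantified by UV and LC-MS.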

[6] = Permeability of the compound assessed as membrane retention by PAMPA method; type: ADME; procedure, shortened: as §2
[7] = Thermodynamic solubility of the compound at pH 6.5 after 24 hrs by LC-MS analysis; type: physicochemical; details: buffer, read-out: Therm_solubility
Procedure, shortened: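 1 mg solid in 250 μL 50 mM phosphate pH 6.5, sonicated 15 min, shaken 2 h at 25 °C, left 24 h. pH measured, then filtered and diluted; concentration determined by LC-MS.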

[8] = Stability of the compound in simulated gastrointestinal fluid assessed as compound remaining after 2 hrs by LC-MS analysis; type: physicochemical; details: read-out: Stability
[9] = Stability of the compound in simulated intestinal fluid assessed as compound remaining after 2 hrs by LC-MS analysis; type: physicochemical; details: read-out: Stability
Procedure, shortened: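 Simulated intestinal fluid (phosphate, NaOH, pancreatin, pH 6) at 37 °C, compound at 10 μM, 500 rpm. Samples at 0-120 min MeCN-quenched; LC-MS as % remaining versus initial.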

[10] = Cmax in plasma of urinary tract infection C3H/HeN mouse model at 50 mg/kg, iv administered as single dose measured after 6 hrs by LC-MS analysis; type: ADME, organism-based; parameters: dose 50 mg/kg, route intravenous
Procedure, shortened: (§3)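 Female C3H/HeN mice (19-25 g) dosed once iv at 50 mg/kg in 100 μL PBS via tail vein. Blood and urine (10 μL) sampled at 6 min, 30 min, 1, 2, 4, 6, 8 and 24 h. Proteins precipitated with methanol, centrifuged, and supernatant quantified by LC-MS.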

[11] = Cmax in urine of urinary tract infection C3H/HeN mouse model at 50 mg/kg, iv administered as single dose measured after 6 hrs by LC-MS analysis; type: ADME, organism-based; parameters: dose 50 mg/kg, route intravenous; procedure, shortened: as §3
[12] = AUC (0 to 24 hrs) in plasma of urinary tract infection C3H/HeN mouse model at 50 mg/kg, iv administered as single dose measured after 6 hrs by LC-MS analysis; type: ADME, organism-based; parameters: time < 24 hr, dose 50 mg/kg, route intravenous; procedure, shortened: as §3
[13] = AUC (0 to 24 hrs) in urine of urinary tract infection C3H/HeN mouse model at 50 mg/kg, iv administered as single dose measured after 6 hrs by LC-MS analysis; type: ADME, organism-based; parameters: time < 24 hr, dose 50 mg/kg, route intravenous; procedure, shortened: as §3
[14] = AUC (0 to 24 hrs) in urine of urinary tract infection C3H/HeN mouse model at 50 mg/kg, po administered as single dose measured after 6 hrs by LC-MS analysis; type: ADME, organism-based; parameters: time < 24 hr, dose 50 mg/kg, route oral
Procedure, shortened: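 Female C3H/HeN mice (19-25 g) gavaged once at 50 mg/kg. Compound dissolved in DMSO and diluted in 1% Tween-80/PBS as a suspension, or given in 200 μL PBS. Blood and urine sampled at 6 min to 24 h, methanol-precipitated, and analysed by LC-MS. For the prodrug, both parent and carboxylate metabolite were measured.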

Escherichia coli [15] = experiment: Antibacterial activity against Escherichia coli […] infected in urinary tract infection C3H/HeN mouse model assessed as log reduction in bacterial CFU in urine of mouse at 50 mg/kg, po administered as single dose 1 hr before infection and measured after 3 hrs post infection; type: functional; details: route intravenous, in the assay text read “iv administered” for “po administered”
Escherichia coli [16] = experiment: Antibacterial activity against Escherichia coli […] infected in urinary tract infection C3H/HeN mouse model assessed as log reduction in bacterial CFU in bladder of mouse at 50 mg/kg, po administered as single dose 1 hr before infection and measured after 3 hrs post infection; type: functional; details: route intravenous, in the assay text read “iv administered” for “po administered”
Escherichia coli [17] = experiment: Antibacterial activity against Escherichia coli […] infected in urinary tract infection C3H/HeN mouse model assessed as log reduction in bacterial count in kidney of mouse at 50 mg/kg, iv administered as single dose 1 hr before infection and measured after 3 hrs post infection; type: functional, organism-based; parameters: dose 50 mg/kg
Procedure, shortened: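 Female C3H/HeN mice given antagonist iv (100 μL PBS, tail vein) or po as suspension, then infected. Infection: isoflurane anaesthesia, bladder emptied, 50 μL UTI89 at about 10^9-10^10 CFU/mL via transurethral catheter. Six mice per group, killed 3 h post-inoculation. Kidneys plated on EMB agar. Reduction taken against the 3 h untreated control mean; Mann-Whitney test.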

Liver = experiment: Metabolic stability of the compound in mouse liver microsomes assessed as Cyp 450-mediated degradation at 2 uM after 30 mins by LC-MS analysis in presence of NADPH; details: 0.5 h
Escherichia coli [18] = experiment: Antibacterial activity against Escherichia coli […] infected in urinary tract infection C3H/HeN mouse model assessed as reduction in bacterial count in kidney of mouse at 50 mg/kg, iv administered as single dose 1 hr before infection and measured after 3 hrs post infection

Chain of Mannose-binding protein C (Homo sapiens) (P11226 whole entry): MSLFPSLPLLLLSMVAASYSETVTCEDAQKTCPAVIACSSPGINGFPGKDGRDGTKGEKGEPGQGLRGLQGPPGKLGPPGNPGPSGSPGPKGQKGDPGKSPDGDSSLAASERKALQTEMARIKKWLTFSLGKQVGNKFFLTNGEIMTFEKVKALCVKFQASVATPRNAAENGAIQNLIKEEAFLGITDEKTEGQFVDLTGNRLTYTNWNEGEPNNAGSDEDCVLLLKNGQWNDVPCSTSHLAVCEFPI

Activity [1]: inactive | Activity [2]: inactive | pKa [3]: 3.98 | logD [4]: -0.77 | permeability [5]: impermeable | permeability [6]: 3.5% | solubility thermodynamic at 24 h [7]: > 3 mg/mL | remaining at 2 h [8]: 80% | remaining at 2 h [9]: 80% | Cmax [10]: 39.4 µg/mL | Cmax [11]: 588 µg/mL | AUC(0-t) at 24 h [12]: 20.8 µg·h/mL | AUC(0-t) at 24 h [13]: 210 µg·h/mL | AUC(0-t) at 24 h [14]: 2.7 µg·h/mL | Stability (Liver): Stable
Compound: O=C([O-])c1ccc(-c2ccc(O[C@H]3O[C@H](CO)[C@@H](O)[C@H](O)[C@@H]3O)c(Cl)c2)cc1.[Na+]
FC (Escherichia coli [15]): 2 | FC (Escherichia coli [16]): 4 | Activity (Escherichia coli [17]): Active | Activity (Escherichia coli [18]): Active
